Test results reported in ChEMBL document CHEMBL2034936, “Discovery and extensive in vitro evaluations of NK-HDAC-1: a chiral histone deacetylase inhibitor as a promising lead” (J Med Chem, 2012).
Calls of active or inactive are those of the source. No cut-off for these calls is given here.

What was measured:
[1] = system: HepG2; assay: cells; format: functional; settings: Homo sapiens, HepG2, 72 h
[2] = system: MDA-MB-231; assay: cells; format: functional; settings: Homo sapiens, MDA-MB-231, 72 h
[3] = target: Histone deacetylase (Homo sapiens) (UniProt Q13547+O15379+Q9UBN7+Q92769+Q9UQL6+Q8WUI4+Q9BY41+Q96DB2+P56524+Q9UKV0+Q969S8); assay: Inhibition of HDAC in human MDA-MB-231 cells assessed as stimulation of histone H3 acetylation at 5 uM incubated for 24 hrs by Western blot; format: cell-based
In short: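 MDA-MB-231 cells in 35-mm dishes, dosed 24 h at graded concentrations, then trypsinized and PBS-washed. Lysed in RIPA (50 mM Tris-HCl pH 7.5, protease and phosphatase inhibitors) for 30 min at 4 °C, then cleared at 12,000g. Lysate, 60 μg protein by BCA, run on SDS-PAGE and PVDF. Blotted with anti-acetyl-histone H3 and HRP anti-rabbit, read by ECL.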

[4] = target: Histone deacetylase; assay: Inhibition of HDAC in human HeLa cell nuclear extracts using Ac-Arg-Gly-Lys(Ac)-AMC substrate by fluorimetry; format: protein assay
[5] = system: A549; assay: cells; format: functional; settings: Homo sapiens, A549, 72 h
[6] = system: K562; assay: cells; format: functional; settings: Homo sapiens, K562, 72 h
[7] = system: SW-620; assay: cells; format: functional; settings: Homo sapiens, SW-620, 72 h
[8] = system: COLO 205; assay: cells; format: functional; settings: Homo sapiens, COLO 205, 72 h
[9] = system: OVCAR-3; assay: cells; format: functional; settings: Homo sapiens, OVCAR-3, 72 h
[10] = system: PC-3; assay: cells; format: functional; settings: Homo sapiens, PC-3, 72 h
[11] = system: CCRF-CEM; assay: Growth inhibition of human CCRF-CEM cells after 72 hrs by MTS assay; format: functional
[12] = system: MOLT-4; assay: Growth inhibition of human MOLT4 cells after 72 hrs by MTS assay; format: functional; settings: MOLT-4, 72 h
[13] = system: NCI-H322M; assay: Growth inhibition of human NCI-H322M cells after 72 hrs by MTS assay; format: functional
[14] = system: NCI-H460; assay: Growth inhibition of human NCI-H460 cells after 72 hrs by MTS assay; format: functional; settings: NCI-H460, 72 h
[15] = system: COLO 205; assay: Growth inhibition of human COLO205 cells after 72 hrs by MTS assay; format: functional; settings: COLO 205, 72 h
[16] = system: HCT-116; assay: Growth inhibition of human HCT116 cells after 72 hrs by MTS assay; format: functional; settings: HCT-116, 72 h
[17] = system: HT-29; assay: Growth inhibition of human HT-29 cells after 72 hrs by MTS assay; format: functional; settings: HT-29, 72 h
[18] = system: OVCAR-5; assay: Growth inhibition of human OVCAR5 cells after 72 hrs by MTS assay; format: functional; settings: OVCAR-5, 72 h
[19] = system: SNB-75; assay: Growth inhibition of human SNB75 cells after 72 hrs by MTS assay; format: functional; settings: SNB-75, 72 h
[20] = system: UACC-62; assay: Growth inhibition of human UACC62 cells after 72 hrs by MTS assay; format: functional; settings: UACC-62, 72 h
[21] = Lipophilicity, log D of the compound in pH 7.4 PBS buffer; format: physicochemical
[22] = Half life in mouse plasma; format: ADME, cell-free
[23] = Half life in mouse liver microsomes; format: ADME, Microsome
[24] = Solubility in neutral water; format: physicochemical
[25] = target: Cytochrome P450 3A4 (Homo sapiens, UniProt P08684); assay: Inhibition of human CYP3A4; format: ADME
[26] = Apparent permeability from basolateral to apical side in human Caco2 cells at 10 uM; format: ADME, cell-based; settings: Caco-2
In short: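 Caco-2 monolayers, test compound at 10 μM. Apparent permeability measured in both directions, apical to basolateral and basolateral to apical. Efflux ratio = P_app B to A / P_app A to B. Run by a contract lab following published methods. Mean of three independent triplicate experiments.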

Cytochrome P450 3A4, sequence (P08684 whole entry): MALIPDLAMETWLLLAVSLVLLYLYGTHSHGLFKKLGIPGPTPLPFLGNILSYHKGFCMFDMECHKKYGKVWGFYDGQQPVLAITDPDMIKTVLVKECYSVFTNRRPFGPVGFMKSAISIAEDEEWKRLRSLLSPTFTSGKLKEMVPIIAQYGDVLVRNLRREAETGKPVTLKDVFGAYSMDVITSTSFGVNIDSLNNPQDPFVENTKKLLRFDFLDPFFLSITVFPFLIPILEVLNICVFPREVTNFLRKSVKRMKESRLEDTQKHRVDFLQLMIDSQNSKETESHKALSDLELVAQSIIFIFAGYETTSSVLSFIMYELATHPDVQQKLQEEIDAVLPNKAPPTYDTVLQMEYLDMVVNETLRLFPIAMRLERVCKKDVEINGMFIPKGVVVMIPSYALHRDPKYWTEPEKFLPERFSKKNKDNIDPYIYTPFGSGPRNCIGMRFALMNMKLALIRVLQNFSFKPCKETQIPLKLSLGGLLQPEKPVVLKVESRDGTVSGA

SMILES | GI50 [1] | GI50 [2] | histone H3 acetylation activity (active/not active) [3] | IC50 [4] | GI50 [5] | other results
CC(C)C(c1nc2ccccc2o1)n1cc(/C=C/C(=O)NO)nn1 (racemic) | 1000 nM | 170 nM | Active | 23 nM | 400 nM | –
O=C(/C=C/c1cn(C(Cc2ccccc2)c2nc3ccccc3o2)nn1)NO (racemic) | 5900 nM | 5500 nM | – | 219 nM | 4400 nM | –
O=C(/C=C/c1cn(Cc2nc3ccccc3o2)nn1)NO | 6100 nM | 1400 nM | Active | 105 nM | 4700 nM | GI50 [6]: 720 nM; GI50 [7]: 1200 nM; GI50 [8]: 1100 nM; GI50 [9]: 1900 nM; GI50 [10]: 1600 nM
O=C(O)CC(c1nc2ccccc2o1)n1cc(/C=C/C(=O)NO)nn1 (racemic) | > 20000 nM | > 20000 nM | – | 140 nM | > 20000 nM | –
O=C(CCCCCCC(=O)Nc1ccccc1)NO [VORINOSTAT] | – | – | – | – | – | GI50 [11]: 800 nM; GI50 [12]: 400 nM; GI50 [13]: 790 nM; GI50 [14]: 790 nM; GI50 [15]: 790 nM; GI50 [16]: 400 nM; GI50 [17]: 790 nM; GI50 [18]: 790 nM; GI50 [19]: 790 nM; GI50 [20]: 400 nM; logD [21]: 1; half-life [22]: 3.3 h; half-life [23]: 1.37 h; solubility [24]: > 170 µg/mL; INH [25]: 24.8 µM; Papp B→A at 10 µM [26]: 1.7 ×10⁻⁶ cm/s
NC(=O)CCC(c1nc2ccccc2o1)n1cc(/C=C/C(=O)NO)nn1 (racemic) | 14000 nM | 9500 nM | – | 49 nM | 21800 nM | –
O=C(/C=C/c1cn(Cc2nc3ccccc3s2)nn1)NO | 8800 nM | – | inactive | 41 nM | 2100 nM | GI50 [6]: 2600 nM; GI50 [7]: 1500 nM; GI50 [8]: 1500 nM; GI50 [9]: 3600 nM; GI50 [10]: 2900 nM
